From ChEMBL document CHEMBL1123422, “1-Ethyl-7-[3-[(ethylamino)methyl]-1-pyrrolidinyl]-6,8-difluoro-1,4- dihydro-4-oxo-3-quinoline-carboxylic acid. New quinolone antibacterial with potent gram-positive activity” (1986)
≈ marks a conversion by molar mass, not a printed value.

How the values were obtained:
Enterococcus faecalis = test: Compound was tested for inhibition of the […] organism Streptococcus faecalis MGH-2; type: functional
Summary of the method: (§1)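 MICs read in standard microdilution (microtitration) format against a panel of 10 bacterial organisms; values in µg/mL.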

Mus musculus [1] = test: Compound was evaluated for protective dose against the […] UC-76 lethal infection following sc administration in mouse; type: functional; conditions: read-out: PD50
Summary of the method: (§2)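 Acute lethal systemic infection in female Charles River CD-1 mice (18–22 g), challenged intraperitoneally with an estimated 100 median lethal dose in 5% hog gastric mucin. Single doses in a twofold rising series were given with the challenge, sc as aqueous solution or po by gavage in 5% gum acacia. PD50 (mg/kg) was estimated by log probit from survival of eight mice per dose.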

Escherichia coli [2] = test: Compound was tested for inhibition of the gram-negative organism Escherichia coli H560; type: functional; summary of the method: as §1
Providencia rettgeri = test: Compound was tested for inhibition of the gram-negative organism Providencia rettgeri H1771; type: functional; summary of the method: as §1
Enterobacter cloacae = test: Compound was tested for inhibition of the gram-negative organism […] HA 2646; type: functional
Mus musculus [3] = test: Compound was evaluated for protective dose against the […] UC-76 lethal infection following po administration in mouse; type: functional; conditions: read-out: PD50; summary of the method: as §2
Pseudomonas aeruginosa = test: Compound was tested for inhibition of the gram-negative organism Pseudomonas aeruginosa UI-18; type: functional; summary of the method: as §1
[4] = target: DNA gyrase (Escherichia coli) (UniProt P0AES6+P0AES4); test: Inhibition of DNA gyrase of Escherichia coli H560 cells
Summary of the method: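 DNA gyrase purified from Escherichia coli H560 cells. Cleavage assay: drug-gyrase-DNA complex denatured, converting closed circular DNA to linear DNA. Linear DNA resolved by gel electrophoresis and stained with ethidium bromide. Value is the minimum drug concentration (µg/mL) giving linear DNA at an intensity relative to oxolinic acid at 10 µg/mL. Aqueous drug stocks made up in 0.1 N NaOH or KOH.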

Streptococcus pyogenes = test: Compound was tested for inhibition of the […] organism Streptococcus pyogenes C203.; type: functional; summary of the method: as §1
Klebsiella pneumoniae = test: Compound was tested for inhibition of the gram-negative organism Klebsiella pneumoniae MGH-2; type: functional; summary of the method: as §1
Mus musculus [5] = test: Compound was evaluated for protective dose against Streptococcus pneumoniae SV-1 lethal infection following sc administration; type: functional; conditions: read-out: PD50
Summary of the method: (§3)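 Female Charles River CD-1 mice (18–22 g) were challenged intraperitoneally with an estimated 100 median lethal dose in tryptic soy broth. Single doses, in a twofold rising series, were given at the same time as challenge: subcutaneously as aqueous solution, or orally by gavage in 5% gum acacia. Survival in groups of eight mice per dose gave PD50 (mg/kg) by log probit.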

Mus musculus [6] = test: Compound was evaluated for protective dose against the Escherichia coli vogel lethal infection following peroral administration in mouse; type: functional; conditions: po, read-out: PD50; summary of the method: as §2
Staphylococcus aureus [7] = test: Compound was tested for inhibition of the […] organism […] H228.; type: functional; summary of the method: as §1
Mus musculus [8] = test: Compound was evaluated for protective dose against the Escherichia coli vogel lethal infection following sc administration in mouse; type: functional; conditions: read-out: PD50; summary of the method: as §2
Staphylococcus aureus [9] = test: Compound was tested for inhibition of the […] organism […] UC-76.; type: functional; summary of the method: as §1
Escherichia coli [10] = test: Compound was tested for inhibition of the gram-negative organism Escherichia coli vogel; type: functional; summary of the method: as §1
Mus musculus [11] = test: Compound was evaluated for protective dose against the Streptococcus pneumoniae SV-1 lethal infection following po administration; type: functional; conditions: read-out: PD50; summary of the method: as §3
Streptococcus pneumoniae = test: Compound was tested for inhibition of the […] organism Streptococcus pneumoniae SV-1; type: functional; summary of the method: as §1

Compound: CCn1cc(C(=O)O)c(=O)c2cc(F)c(N3CCNCC3)nc21 [ENOXACIN]
- MIC (Enterococcus faecalis): 3.1 µg/mL (≈ 9.68 µM)
- ED50 (Mus musculus [1]): 10 mg/kg
- MIC (Escherichia coli [2]): 0.1 µg/mL (≈ 0.312 µM)
- MIC (Providencia rettgeri): 0.1 µg/mL (≈ 0.312 µM)
- MIC (Enterobacter cloacae): 0.2 µg/mL (≈ 0.624 µM)
- ED50 (Mus musculus [3]): 12 mg/kg
- MIC (Pseudomonas aeruginosa): 1.6 µg/mL (≈ 4.99 µM)
- Min concentration [4]: 5 µg/mL
- MIC (Streptococcus pyogenes): 12.5 µg/mL (≈ 39 µM)
- MIC (Klebsiella pneumoniae): 0.2 µg/mL (≈ 0.624 µM)
- ED50 (Mus musculus [5]): > 100 mg/kg
- ED50 (Mus musculus [6]): 3 mg/kg
- MIC (Staphylococcus aureus [7]): 1.6 µg/mL (≈ 4.99 µM)
- ED50 (Mus musculus [8]): 2 mg/kg
- MIC (Staphylococcus aureus [9]): 0.4 µg/mL (≈ 1.25 µM)
- MIC (Escherichia coli [10]): 0.2 µg/mL (≈ 0.624 µM)
- ED50 (Mus musculus [11]): > 200 mg/kg

Compound: CCNCC1CCN(c2c(F)cc3c(=O)c(C(=O)O)cn(CC)c3c2F)C1 (configuration not stated) [MERAFLOXACIN]
- MIC (Streptococcus pneumoniae): 0.1 µg/mL (≈ 0.264 µM)
- MIC (Enterococcus faecalis): 0.1 µg/mL (≈ 0.264 µM)
- ED50 (Mus musculus [1]): 1.6 mg/kg
- MIC (Escherichia coli [2]): 0.1 µg/mL (≈ 0.264 µM)
- MIC (Providencia rettgeri): 0.4 µg/mL (≈ 1.05 µM)
- MIC (Enterobacter cloacae): 0.2 µg/mL (≈ 0.527 µM)
- ED50 (Mus musculus [3]): 2.8 mg/kg
- MIC (Pseudomonas aeruginosa): 1.6 µg/mL (≈ 4.22 µM)
- Min concentration [4]: 2.5 µg/mL
- MIC (Streptococcus pyogenes): 0.1 µg/mL (≈ 0.264 µM)
- MIC (Klebsiella pneumoniae): 0.2 µg/mL (≈ 0.527 µM)
- ED50 (Mus musculus [5]): 4.4 mg/kg
- ED50 (Mus musculus [6]): 12 mg/kg
- MIC (Staphylococcus aureus [7]): 0.1 µg/mL (≈ 0.264 µM)
- ED50 (Mus musculus [8]): 1.7 mg/kg
- MIC (Staphylococcus aureus [9]): 0.05 µg/mL (≈ 0.132 µM)
- MIC (Escherichia coli [10]): 0.1 µg/mL (≈ 0.264 µM)
- ED50 (Mus musculus [11]): 20 mg/kg

Compound: CCn1cc(C(=O)O)c(=O)c2ccc(C)nc21 [NALIDIXIC ACID]
- MIC (Enterococcus faecalis): > 100 µg/mL
- ED50 (Mus musculus [1]): > 100 mg/kg
- MIC (Escherichia coli [2]): 6.3 µg/mL (≈ 27.1 µM)
- MIC (Providencia rettgeri): 6.3 µg/mL (≈ 27.1 µM)
- MIC (Enterobacter cloacae): 6.3 µg/mL (≈ 27.1 µM)
- ED50 (Mus musculus [3]): > 100 mg/kg
- MIC (Pseudomonas aeruginosa): > 100 µg/mL
- Min concentration [4]: 50 µg/mL
- MIC (Streptococcus pyogenes): > 100 µg/mL
- MIC (Klebsiella pneumoniae): 6.3 µg/mL (≈ 27.1 µM)
- ED50 (Mus musculus [5]): > 100 mg/kg
- ED50 (Mus musculus [6]): 45 mg/kg
- MIC (Staphylococcus aureus [7]): 100 µg/mL (≈ 431 µM)
- ED50 (Mus musculus [8]): 26 mg/kg
- MIC (Staphylococcus aureus [9]): 25 µg/mL (≈ 108 µM)
- MIC (Escherichia coli [10]): 3.1 µg/mL (≈ 13.3 µM)
- ED50 (Mus musculus [11]): > 100 mg/kg
